The source of these data is ChEMBL document CHEMBL4725495, “Resorufin Enters the Photodynamic Therapy Arena: A Monoamine Oxidase Activatable Agent for Selective Cytotoxicity” (ACS Med Chem Lett, 2020).

For data set [1], the system named is SH-SY5Y. Description: Induction of ROS production in human SH-SY5Y cells irradiation with LED light for 30 mins measured after 3 hrs by DCFH-DA staining based fluorescence microscopy in presence of clorgyline. Type of data set: functional, cell-based. In outline: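 SH-SY5Y cells pretreated 30 min with clorgyline (0.1 μM), then incubated 3 h with R1 plus DCFH2-DA sensor and irradiated 30 min with LED (20 mW/cm2); green fluorescence imaged.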

The next data set has as its system MCF7. Description: Photocytotoxicity against human MCF-7 cells assessed as reduction in cell viability irradiated with 595 nm LED for 4 hrs measured after 24 hrs by MTT assay. The format is functional, cell-based. The conditions noted are these: MCF7, light or radiation study. The essentials: (§1)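 Cells incubated with varying R1 concentrations, then irradiated 4 h with 595 nm LED (20 mW/cm2); viability read by MTT assay; IC50 from concentration–viability curves.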
Background: Tetrazolium assays rely on reduction of a dye to a coloured formazan, in cell work by metabolically active cells.

The test system of data set [2] is SH-SY5Y. Description: Induction of ROS production in human SH-SY5Y cells in dark measured 3 hrs by DCFH2-DA fluorescence assay relative to control.
Data set [3] addresses T1, Amine oxidase [flavin-containing] B (Homo sapiens, UniProt P27338).
T1 sequence (P27338 whole entry): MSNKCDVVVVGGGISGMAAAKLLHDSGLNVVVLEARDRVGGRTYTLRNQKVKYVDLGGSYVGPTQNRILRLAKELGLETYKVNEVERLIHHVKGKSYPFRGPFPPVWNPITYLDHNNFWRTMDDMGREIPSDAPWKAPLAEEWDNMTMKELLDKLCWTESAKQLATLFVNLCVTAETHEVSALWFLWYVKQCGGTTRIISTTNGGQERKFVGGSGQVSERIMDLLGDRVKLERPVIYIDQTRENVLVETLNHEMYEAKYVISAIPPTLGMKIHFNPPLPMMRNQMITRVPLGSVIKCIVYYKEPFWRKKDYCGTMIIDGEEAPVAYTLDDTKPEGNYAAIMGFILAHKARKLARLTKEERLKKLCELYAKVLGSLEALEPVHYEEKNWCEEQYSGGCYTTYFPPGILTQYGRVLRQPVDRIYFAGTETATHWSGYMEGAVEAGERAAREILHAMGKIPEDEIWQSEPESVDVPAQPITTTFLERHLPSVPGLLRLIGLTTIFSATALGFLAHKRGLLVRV
Description: Prodrug activation assessed as MAO-B (unknown origin) mediated drug activation measured increase in emission signal at 620 nm at 10 uM over 3 hrs by fluorescence spectroscopy.

A short description of data set [4]: Photocytotoxicity against […] cells assessed as reduction in cell viability for 30 mins followed by irradiation with LED light after 30 mins by MTTassay. Type of data set: cell-based. The conditions noted are these: nih3t3, 0.5 h. The essentials: (§2)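 Cells incubated with varying R1 concentrations, then irradiated 30 min with 595 nm LED (20 mW/cm2); viability by MTT assay; IC50 from curves.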

For data set [5], the system named is SH-SY5Y. The experiment in a line: Induction of apoptosis in human SH-SY5Y cells assessed as late apoptotic cells level irradiated with 595 nm LED for 4 hrs at 2.5 uM by Annexin V-FITC/PI staining based confocal microscopy. Type of data set: functional, cell-based. The essentials: (§3)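 SH-SY5Y cells incubated with R1 (2.5 μM), kept dark or irradiated 4 h with 595 nm LED (20 mW/cm2), then stained with annexin V-FITC (green, early apoptosis) and propidium iodide (red, late apoptotic/necrotic); confocal imaging.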

The nature of data set [6]: Photocytotoxicity against […] cells assessed as reduction in cell viability irradiated with 595 nm LED for 4 hrs measured after 24 hrs by MTT assay. The format is cell-based. The conditions noted are these: NIH3T3, light or radiation study. The essentials:
as §1

In data set [7] the test system is SH-SY5Y. The experiment in a line: Induction of ROS production in human SH-SY5Y cells assessed as green emission irradiation with LED light after 30 mins in presence of NaN3 measured after 3 hrs incubation by DCFH-DA staining based fluorescence microscopy. The format is functional, cell-based. In outline: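 SH-SY5Y cells pretreated with NaN3 as 1O2 quencher, then incubated with R1 and DCFH2-DA and irradiated with LED (20 mW/cm2); sensor green emission imaged by fluorescence microscopy.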

Data set [8] relates to SH-SY5Y. The experiment in a line: Induction of ROS production in human SH-SY5Y cells assessed as green emission irradiation with LED light for 30 mins measured after 3 hrs incubation by DCFH-DA staining based fluorescence microscopy. Type of data set: functional, cell-based. The essentials:
(§4)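 Cells loaded with R1 for 3 h and with DCFH2-DA ROS sensor, then irradiated 30 min with LED (20 mW/cm2); green emission from oxidized sensor imaged by fluorescence microscopy.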

The nature of data set [9]: Induction of singlet oxygen generation using PBS buffer assessed as decrease in absorbance of ADMDA at 380 nm irradiated with 595 nm LED. The format is functional. The essentials:
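R1 (10 μM) pretreated with MAO-A or MAO-B (20 μg/mL) in PBS pH 7.4, 1% DMSO, with water-soluble anthracene trap ADMDA; kept dark 2 min, then irradiated with 595 nm LED (20 mW/cm2); ADMDA absorbance at 380 nm followed.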

Data set [10] has as its system SH-SY5Y. The experiment in a line: Photocytotoxicity against human SH-SY5Y cells assessed as reduction in cell viability irradiated with 595 nm LED for 4 hrs measured after 24 hrs by MTT assay. Type of data set: functional, cell-based. The note with it: light or radiation study. In outline:
as §1

Data set [11] deals with T2, Amine oxidase [flavin-containing] A (Homo sapiens, UniProt P21397).
T2 sequence (P21397 whole entry): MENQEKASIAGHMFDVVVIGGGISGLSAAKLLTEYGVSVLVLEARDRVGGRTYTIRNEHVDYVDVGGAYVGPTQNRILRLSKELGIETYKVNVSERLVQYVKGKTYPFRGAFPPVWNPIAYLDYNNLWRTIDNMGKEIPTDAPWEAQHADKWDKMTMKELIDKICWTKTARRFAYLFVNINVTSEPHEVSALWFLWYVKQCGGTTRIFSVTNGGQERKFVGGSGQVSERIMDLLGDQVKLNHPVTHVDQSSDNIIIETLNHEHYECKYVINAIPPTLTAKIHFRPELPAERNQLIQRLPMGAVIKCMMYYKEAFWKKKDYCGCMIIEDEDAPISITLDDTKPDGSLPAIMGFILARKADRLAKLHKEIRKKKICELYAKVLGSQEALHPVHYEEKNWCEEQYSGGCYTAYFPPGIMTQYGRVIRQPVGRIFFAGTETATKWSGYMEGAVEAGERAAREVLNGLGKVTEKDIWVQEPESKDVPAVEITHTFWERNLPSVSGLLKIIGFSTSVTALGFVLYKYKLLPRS
The experiment in a line: Prodrug activation assessed as MAO-A (unknown origin) mediated drug activation by measuring red shift of absorption maxima at 588/595 nm at 10 uM for 3 hrs by absorption spectroscopy.

Data set [12] can be described thus: Photocytotoxicity against […] cells assessed as cell viability at 2.5 uM irradiated with 595 nm LED for 4 hrs measured after 24 hrs by MTT assay. The conditions noted are these: read-out: Activity. The format is cell-based, NIH3T3. In outline: as §1
The subject of data set [13] is SH-SY5Y. The experiment in a line: Induction of apoptosis in human SH-SY5Y cells assessed as apoptotic cells incubated in dark for 4 hrs at 2.5 uM by Annexin V-FITC/PI staining based confocal microscopy. Type of data set: functional, cell-based. In outline:
as §3

Data set [14] can be described thus: Photocytotoxicity against […] cells assessed as cell viability in dark at 2.5 uM measured after 24 hrs by MTT assay. The conditions noted are these: nih3t3, 24 h. Type of data set: cell-based. The essentials: (§5)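 Cells incubated with varying R1 concentrations and kept in the dark in parallel with irradiated plates; viability by MTT assay.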
For a further data set, the system named is NIH3T3. The experiment in a line: Induction of ROS production in […] cells irradiation with LED light for 30 mins measured after 3 hrs by DCFH-DA staining based fluorescence microscopy. Type of data set: functional, cell-based. In outline: as §4
Data set [15] concerns SH-SY5Y. Description: Photocytotoxicity against human SH-SY5Y cells assessed as cell viability at 2.5 uM irradiated with 595 nm LED for 4 hrs measured after 24 hrs by MTT assay. Type of data set: functional. The conditions noted are these: light or radiation study, read-out: Activity. The essentials: as §1
In data set [16] the test system is SH-SY5Y. The experiment in a line: Photocytotoxicity against human SH-SY5Y cells assessed as reduction in cell viability for 30 mins followed by irradiation with LED light after 30 mins by MTTassay. The format is functional, cell-based. The note with it: light or radiation study, 0.5 h. In outline: as §2
For data set [17], the system named is SH-SY5Y. The experiment in a line: Induction of apoptosis in human SH-SY5Y cells assessed as early apoptotic cells level irradiated with 595 nm LED for 4 hrs at 2.5 uM by Annexin V-FITC/PI staining based confocal microscopy. Type of data set: functional, cell-based. The essentials:
as §3

For data set [18], the system named is SH-SY5Y. Description: Induction of apoptosis in human SH-SY5Y cells assessed as necrotic cells level irradiated with 595 nm LED for 4 hrs at 2.5 uM by Annexin V-FITC/PI staining based confocal microscopy. The format is functional, cell-based. The essentials:
as §3

The nature of data set [19]: Photostability in pH 7.4 PBS buffer at 408/500 nm irradiated with 595 nm LED for 4 hrs. The note with it: pH 7.4, 4 h. Type of data set: physicochemical.
The test system of data set [20] is SH-SY5Y. Description: Photocytotoxicity against human SH-SY5Y cells assessed as cell viability in dark at 2.5 uM measured after 24 hrs by MTT assay. The format is functional, cell-based. In outline: as §5
Data set [21] concerns the target T2, Amine oxidase [flavin-containing] A. Description: Prodrug activation assessed as MAO-A (unknown origin) mediated drug activation measuring increase in emission signal at 620 nm at 10 uM over 3 hrs by fluorescence spectroscopy.

The source made the active and inactive calls. The rule behind the calls is not given here.

With `NCCCOc1ccc2nc3ccc(=O)cc-3oc2c1I`, the outcome (in the data set with SH-SY5Y [1]; with SH-SY5Y [2]; with SH-SY5Y [7]; in data set [9]; with SH-SY5Y [13]; in the data set on NIH3T3) was inactive. Moreover, the result in the data set with SH-SY5Y [20] was inactive. Also, the IC50 (as a rule, the point on the concentration scale where inhibition reaches its midpoint) in the data set on MCF7 came to 4 µM; in [6], 6.5 µM; with SH-SY5Y [10], 420 nM; in the data set on SH-SY5Y [16], 1900 nM. Further, the Activity result is recorded as “Not Active” in data set [3]; “Non-Toxic” in data set [4]; “Active” in [11]; “Non-Toxic” in data set [14]; “Not Active” in data set [21]. Also, the result in the data set on SH-SY5Y [5], in the data set with SH-SY5Y [8], with SH-SY5Y [17] and in the data set on SH-SY5Y [18] was Active. Besides, the viability at 24 h, 2.5 µM in data set [12] was found to be 70%. Moreover, the viability at 2.5 µM in the data set on SH-SY5Y [15] was found to be 3%. The Stabilty result in data set [19] is “Stable”.
